Measured values published in ChEMBL document CHEMBL1141302, “Anti-Helicobacter pylori and thrombin inhibitory components from Chinese dragon's blood, Dracaena cochinchinensis” (J Nat Prod, 2007).
Converted amounts (≈) assume the structure as drawn.

Legend:
Helicobacter pylori = assay: Antibacterial activity against Helicobacter pylori ATCC 43504 by agar dilution method; type: functional
Outline: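 Mueller-Hinton agar plates with 7% lysed sheep blood and 2-fold serial dilutions of compound; spots of 5 µL bacterial suspension (10^7 cfu/mL) by multipoint inoculator; 37°C for 3 days, microaerobic (5% O2, 10% CO2, 85% N2, 98% humidity). MIC read as lowest inhibitory concentration; drug-free and DMSO-dilution plates as negative controls.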

Prothrombin = Prothrombin (Homo sapiens, UniProt P00734); assay: Inhibition of human thrombin
Dipeptidyl peptidase 4 = Dipeptidyl peptidase 4 (Homo sapiens, UniProt P27487); assay: Inhibition of human recombinant DPP4
Dipeptidyl peptidase 4, sequence (P27487 whole entry): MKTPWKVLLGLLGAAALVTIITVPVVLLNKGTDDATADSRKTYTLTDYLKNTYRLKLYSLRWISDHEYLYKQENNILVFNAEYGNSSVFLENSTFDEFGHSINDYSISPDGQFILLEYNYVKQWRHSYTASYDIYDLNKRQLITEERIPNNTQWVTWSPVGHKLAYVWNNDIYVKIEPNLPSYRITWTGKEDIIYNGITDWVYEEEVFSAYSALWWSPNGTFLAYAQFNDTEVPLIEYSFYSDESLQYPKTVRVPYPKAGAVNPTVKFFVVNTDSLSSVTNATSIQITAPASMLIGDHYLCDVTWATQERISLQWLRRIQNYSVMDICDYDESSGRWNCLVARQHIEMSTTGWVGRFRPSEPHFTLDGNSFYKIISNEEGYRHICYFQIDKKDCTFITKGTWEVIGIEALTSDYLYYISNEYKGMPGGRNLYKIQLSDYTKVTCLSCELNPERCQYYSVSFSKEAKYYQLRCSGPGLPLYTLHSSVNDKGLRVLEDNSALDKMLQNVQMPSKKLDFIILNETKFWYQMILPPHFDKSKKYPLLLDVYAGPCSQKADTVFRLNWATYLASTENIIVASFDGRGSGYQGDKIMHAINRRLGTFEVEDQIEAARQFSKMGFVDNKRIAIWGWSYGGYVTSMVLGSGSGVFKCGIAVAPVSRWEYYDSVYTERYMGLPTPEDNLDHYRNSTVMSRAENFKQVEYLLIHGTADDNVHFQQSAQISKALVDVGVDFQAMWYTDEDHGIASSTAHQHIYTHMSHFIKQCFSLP
Outline: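 Recombinant human DPP-IV, expressed and purified in-house, at 0.01 nM in 100 mM Hepes pH 7.5 with 10 µM Ala-Pro-AMC substrate and 2% DMSO.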

COc1cc(O)ccc1CCC(c1ccc(O)cc1)c1c(/C=C/c2ccc(O)cc2)cc(O)cc1OC (stereo not given) [COCHINCHINENENE C]
MIC (Helicobacter pylori): 64.3 µM (≈ 32.1 µg/mL)
IC50 (Prothrombin): 26.7 µM
IC50 (Dipeptidyl peptidase 4): > 40.2 µM

COc1ccc(C(CCc2ccc(O)cc2OC)c2c(O)cc(OC)cc2/C=C/c2ccc(O)cc2)cc1 (stereo not given) [COCHINCHINENENE B]
MIC (Helicobacter pylori): 62.5 µM (≈ 32 µg/mL)
IC50 (Prothrombin): 17.8 µM
IC50 (Dipeptidyl peptidase 4): > 39.1 µM

COc1cc(O)ccc1C(=O)/C=C/c1ccc(O)cc1
MIC (Helicobacter pylori): 118 µM (≈ 32 µg/mL)

COc1c(O)ccc2c1OCC(Cc1ccc(O)cc1)C2 (stereo not given)
MIC (Helicobacter pylori): 55.9 µM (≈ 16 µg/mL)

COc1cc(O)c(C(CCc2ccc(O)cc2OC)c2ccc(O)cc2)cc1CCC(=O)c1ccc(O)cc1 (stereo not given)
MIC (Helicobacter pylori): 60.6 µM (≈ 32 µg/mL)
IC50 (Prothrombin): 26.3 µM
IC50 (Dipeptidyl peptidase 4): > 36.9 µM

COc1ccc([C@@H]2CCc3ccc(O)cc3O2)cc1
MIC (Helicobacter pylori): 250 µM (≈ 64.1 µg/mL)

COc1ccc(/C=C/c2cc(O)cc(O)c2)cc1 [RESVERATROL 4'-METHYL ETHER]
MIC (Helicobacter pylori): 264 µM (≈ 64.1 µg/mL)

COc1cc(O)c2c(c1C)O[C@H](c1ccc(O)cc1)CC2
MIC (Helicobacter pylori): 55.9 µM (≈ 16 µg/mL)

Cc1ncc([N+](=O)[O-])n1CCO [METRONIDAZOLE]
MIC (Helicobacter pylori): 748 µM (≈ 128 µg/mL)

COC1=CC(=O)C=C(OC)C1(O)CCC(=O)c1ccc(O)cc1 [COCHINCHINENONE]
MIC (Helicobacter pylori): 201 µM (≈ 64.1 µg/mL)

COc1cc(O)ccc1CCC(c1ccc(O)cc1)c1cc2c(c(C)c1O)O[C@@H](c1ccc(O)cc1)CC2 (stereo not given in full)
MIC (Helicobacter pylori): 62.5 µM (≈ 32 µg/mL)
IC50 (Prothrombin): 21.5 µM
IC50 (Dipeptidyl peptidase 4): > 39.1 µM

COc1cc(O)cc(O)c1CCC(=O)c1ccc(O)cc1
MIC (Helicobacter pylori): 111 µM (≈ 32 µg/mL)

CC1(C)S[C@@H]2[C@H](NC(=O)[C@H](N)c3ccc(O)cc3)C(=O)N2[C@H]1C(=O)O [AMOXICILLIN]
MIC (Helicobacter pylori): 0.08 µM (≈ 0.0292 µg/mL)

COc1cc(O)cc(OC)c1CCC(=O)c1ccc(O)cc1
MIC (Helicobacter pylori): 212 µM (≈ 64.1 µg/mL)

COc1cc(O)ccc1CCC(c1ccc(O)cc1)c1c(O)cc(O)cc1/C=C/c1ccc(O)cc1 (stereo not given) [COCHINCHINENENE D]
MIC (Helicobacter pylori): 66.1 µM (≈ 32 µg/mL)
IC50 (Prothrombin): > 41.3 µM
IC50 (Dipeptidyl peptidase 4): > 41.3 µM

COc1ccc(C(CCc2ccc(O)cc2OC)c2c(OC)cc(/C=C/c3ccc(O)cc3)cc2OC)cc1 (stereo not given) [COCHINCHINENENE A]
MIC (Helicobacter pylori): 60.8 µM (≈ 32 µg/mL)
IC50 (Prothrombin): > 9.5 µM
IC50 (Dipeptidyl peptidase 4): > 36.9 µM

COc1ccc2c(c1C)O[C@@H](c1ccc(O)cc1)CC2
MIC (Helicobacter pylori): 59.3 µM (≈ 16 µg/mL)

COc1cc(O)ccc1CCC(=O)c1ccc(O)cc1
MIC (Helicobacter pylori): 235 µM (≈ 64.1 µg/mL)

COc1ccc(CCC(=O)c2ccc(O)cc2)c(OC)c1
MIC (Helicobacter pylori): 224 µM (≈ 64.1 µg/mL)

O=C(CCc1ccc(O)cc1O)c1ccc(O)cc1
MIC (Helicobacter pylori): 248 µM (≈ 64.1 µg/mL)

Cc1c(O)ccc2c1O[C@H](c1ccc(O)cc1)CC2
MIC (Helicobacter pylori): 31.3 µM (≈ 8.02 µg/mL)

COc1ccc(C(CCc2ccc(O)cc2OC)c2cc(CCC(=O)c3ccc(O)cc3)c(OC)cc2O)cc1 (stereo not given) [COCHINCHINENIN C]
MIC (Helicobacter pylori): 29.5 µM (≈ 16 µg/mL)
IC50 (Prothrombin): > 9.2 µM
IC50 (Dipeptidyl peptidase 4): > 36.9 µM

Oc1ccc(/C=C/c2cc(O)cc(O)c2)cc1 [RESVERATROL]
MIC (Helicobacter pylori): 281 µM (≈ 64.1 µg/mL)

COc1cc(OC)c(C(CCc2ccc(O)cc2OC)c2ccc(O)cc2)cc1CCC(=O)c1ccc(O)cc1 (stereo not given) [COCHINCHINENIN B]
MIC (Helicobacter pylori): 29.5 µM (≈ 16 µg/mL)
IC50 (Prothrombin): 12.3 µM
IC50 (Dipeptidyl peptidase 4): > 36.9 µM
